Test results reported in ChEMBL document CHEMBL3853298, “Total synthesis and in vitro bioevaluation of clavaminols A, C, H & deacetyl clavaminol H as potential chemotherapeutic and antibiofilm agents” (Eur J Med Chem, 2016).
In brackets after ≈: the same amount, converted by molar mass.

What was measured:
[1] = Cytotoxicity against human DU145 cells assessed as cell growth inhibition by MTT assay; format: functional, cell-based; details: DU-145
[2] = Cytotoxicity against human HeLa cells assessed as cell growth inhibition by MTT assay; format: functional, cell-based
[3] = Cytotoxicity against human MCF7 cells assessed as cell growth inhibition by MTT assay; format: functional, cell-based
Staphylococcus aureus [4] = assay: Antibacterial activity against Staphylococcus aureus MTCC 96 after 24 hrs by well diffusion method; format: functional; details: MTCC 96, 24 h
In short: (§1)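 Bacteria spread (0.1 mL suspension) on Mueller-Hinton agar; 6.0 mm wells loaded with compound over a 250 to 0.48 per-well dose range, methanol as negative control. Incubated 24 h at 37 °C. MIC taken as the lowest concentration still giving an inhibition zone. Duplicates, mean reported.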

Micrococcus luteus [5] = assay: Antibacterial activity against Micrococcus luteus MTCC 2470 after 24 hrs by well diffusion method; format: functional; details: MTCC 2470, 24 h; in short: as §1
Staphylococcus aureus [6] = assay: Antibacterial activity against Staphylococcus aureus MLS16 MTCC 2940 after 24 hrs by well diffusion method; format: functional; details: MLS16 MTCC 2940, 24 h; in short: as §1
Raoultella planticola = assay: Antibacterial activity against Klebsiella planticola MTCC 530 after 24 hrs by well diffusion method; format: functional; details: MTCC 530, 24 h; in short: as §1
Escherichia coli [7] = assay: Antibacterial activity against Escherichia coli MTCC 739 after 24 hrs by well diffusion method; format: functional; details: MTCC 739, 24 h; in short: as §1
Pseudomonas aeruginosa = assay: Antibacterial activity against Pseudomonas aeruginosa MTCC 2453 after 24 hrs by well diffusion method; format: functional; details: MTCC 2453, 24 h; in short: as §1
Candida albicans [8] = assay: Antifungal activity against Candida albicans MTCC 183 after 24 hrs by well diffusion method; format: functional; details: MTCC 183, 24 h
In short: (§2)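 Candida/Issatchenkia lawns (0.1 mL suspension) on Mueller-Hinton agar; 6.0 mm bored wells receive compound across a 250 to 0.48 per-well dose range, methanol as negative control. Plates kept 24 h at 30 °C. MIC is the lowest concentration producing a visible inhibition zone. Duplicate runs, mean values.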

Candida albicans [9] = assay: Antifungal activity against Candida albicans MTCC 854 after 24 hrs by well diffusion method; format: functional; details: MTCC 854, 24 h; in short: as §2
Candida albicans [10] = assay: Antifungal activity against Candida albicans MTCC 1637 after 24 hrs by well diffusion method; format: functional; details: MTCC 1637, 24 h; in short: as §2
Candida albicans [11] = assay: Antifungal activity against Candida albicans MTCC 3017 after 24 hrs by well diffusion method; format: functional; details: MTCC 3017, 24 h; in short: as §2
Candida albicans [12] = assay: Antifungal activity against Candida albicans MTCC 3018 after 24 hrs by well diffusion method; format: functional; details: MTCC 3018, 24 h; in short: as §2
Candida albicans [13] = assay: Antifungal activity against Candida albicans MTCC 3958 after 24 hrs by well diffusion method; format: functional; details: MTCC 3958, 24 h; in short: as §2
Candida albicans [14] = assay: Antifungal activity against Candida albicans MTCC 4748 after 24 hrs by well diffusion method; format: functional; details: MTCC 4748, 24 h; in short: as §2
Candida albicans [15] = assay: Antifungal activity against Candida albicans MTCC 7315 after 24 hrs by well diffusion method; format: functional; details: MTCC 7315, 24 h; in short: as §2
[16] = Antifungal activity against Candida parapsilosis MTCC 1744 after 24 hrs by well diffusion method; format: functional; in short: as §2
[Candida] aaseri [17] = Antifungal activity against Candida aaseri MTCC 1962 after 24 hrs by well diffusion method; format: functional; details: Yamadazyma aaseri, MTCC 1962, 24 h; in short: as §2
[18] = Antifungal activity against Candida glabrata MTCC 3019 after 24 hrs by well diffusion method; format: functional; details: Nakaseomyces glabratus; in short: as §2
[19] = Antifungal activity against Candida krusei MTCC 3020 after 24 hrs by well diffusion method; format: functional; details: Pichia kudriavzevii; in short: as §2
Pichia sporocuriosa [20] = assay: Antifungal activity against Issatchenkia hanoiensis MTCC 4755 after 24 hrs by well diffusion method; format: functional; details: MTCC 4755, 24 h; in short: as §2
Staphylococcus aureus [21] = assay: Bactericidal activity against Staphylococcus aureus MTCC 96 after 24 hrs; format: functional; details: MTCC 96, 24 h
In short: (§3)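 Broth macrodilution in Mueller Hinton broth, compound serially diluted from 150 down to 0. Overnight bacterial culture added to a final 1.5 × 10^8 CFU/mL (0.5 McFarland), 24 h at 37 °C. Suspension then subcultured onto Mueller Hinton agar for 24 h at 37 °C. MBC is the lowest concentration killing the strain. Duplicates.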

Staphylococcus aureus [22] = assay: Bactericidal activity against Staphylococcus aureus MLS16 MTCC 2940 after 24 hrs; format: functional; details: MLS16 MTCC 2940, 24 h; in short: as §3
Micrococcus luteus [23] = assay: Bactericidal activity against Micrococcus luteus MTCC 2470 after 24 hrs; format: functional; details: MTCC 2470, 24 h; in short: as §3
Candida albicans [24] = assay: Fungicidal activity against Candida albicans MTCC 183 after 24 hrs; format: functional; details: MTCC 183, 24 h
In short: (§4)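 Candida grown overnight in Mueller Hinton broth. Compound serially diluted in the same broth from 150 to 0 and inoculated to a final 1.5 × 10^8 CFU/mL (0.5 McFarland), then 24 h at 37 °C. Tube contents plated onto Mueller Hinton agar for 24 h at 37 °C. MFC is the lowest concentration killing the yeast. Duplicates.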

Candida albicans [25] = assay: Fungicidal activity against Candida albicans MTCC 227 after 24 hrs; format: functional; details: MTCC 227, 24 h; in short: as §4
Candida albicans [26] = assay: Fungicidal activity against Candida albicans MTCC 854 after 24 hrs; format: functional; details: MTCC 854, 24 h; in short: as §4
Candida albicans [27] = assay: Fungicidal activity against Candida albicans MTCC 3017 after 24 hrs; format: functional; details: MTCC 3017, 24 h; in short: as §4
Candida albicans [28] = assay: Fungicidal activity against Candida albicans MTCC 3018 after 24 hrs; format: functional; details: MTCC 3018, 24 h; in short: as §4
Candida albicans [29] = assay: Fungicidal activity against Candida albicans MTCC 3958 after 24 hrs; format: functional; details: MTCC 3958, 24 h; in short: as §4
Candida albicans [30] = assay: Fungicidal activity against Candida albicans MTCC 7315 after 24 hrs; format: functional; details: MTCC 7315, 24 h; in short: as §4
Candida parapsilosis = assay: Fungicidal activity against Candida parapsilosis MTCC 1744 after 24 hrs; format: functional; details: Lodderomyces parapsilosis, MTCC 1744, 24 h
In short: (§5)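 Broth dilution in Mueller Hinton broth with serial compound concentrations from […]. Overnight Candida cultures added to a final 1.5 × 10^8 CFU/mL (0.5 McFarland). Incubated 24 h at 37 °C, then 10 µL of each tube plated on Mueller Hinton agar for 24 h at 37 °C. MFC taken as the lowest concentration that kills the strain. Run in duplicate.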

[Candida] aaseri [31] = Fungicidal activity against Candida aaseri MTCC 1962 after 24 hrs; format: functional; details: Yamadazyma aaseri, MTCC 1962, 24 h; in short: as §4
Pichia kudriavzevii = assay: Fungicidal activity against Candida krusei MTCC 3020 after 24 hrs; format: functional; details: MTCC 3020, 24 h; in short: as §5
Pichia sporocuriosa [32] = assay: Fungicidal activity against Issatchenkia hanoiensis MTCC 4755 after 24 hrs; format: functional; details: MTCC 4755, 24 h; in short: as §5
Staphylococcus aureus [33] = assay: Antibiofilm activity against Staphylococcus aureus MTCC 96 incubated for 24 hrs under static condition by crystal violet staining-based assay; format: functional
In short: (§6)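 Strains grown overnight in tryptone soy broth with 0.5% glucose. Compound (250 to 0) mixed with inoculum at 5 × 10^5 CFU/mL in polystyrene microtiter plates. Non-adherent cells washed off with PBS; wells stained with 0.1% crystal violet, dye solubilised in 95% ethanol, absorbance read at 540 nm. IC50 for 50% biofilm inhibition taken from dose-response curves. Triplicates, mean ± S.D.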

Bacillus subtilis = assay: Antibiofilm activity against Bacillus subtilis MTCC 121 incubated for 24 hrs under static condition by crystal violet staining-based assay; format: functional; in short: as §6
Micrococcus luteus [34] = assay: Antibiofilm activity against Micrococcus luteus MTCC 2470 incubated for 24 hrs under static condition by crystal violet staining-based assay; format: functional; in short: as §6
Escherichia coli [35] = assay: Antibiofilm activity against Escherichia coli MTCC 739 incubated for 24 hrs under static condition by crystal violet staining-based assay; format: functional; in short: as §6

CCCCCCCCC[C@H](O)[C@@H](C)N [CLAVAMINOL A]
IC50 [1]: 10.8 µM
IC50 [2]: 15.4 µM
IC50 [3]: 18.2 µM
MIC (Staphylococcus aureus [4]): 7.8 µg/mL (≈ 38.7 µM)
MIC (Micrococcus luteus [5]): 1.9 µg/mL (≈ 9.44 µM)
MIC (Staphylococcus aureus [6]): 3.9 µg/mL (≈ 19.4 µM)
MIC (Raoultella planticola): 15.6 µg/mL (≈ 77.5 µM)
MIC (Escherichia coli [7]): 7.8 µg/mL (≈ 38.7 µM)
MIC (Pseudomonas aeruginosa): 7.8 µg/mL (≈ 38.7 µM)
MIC (Candida albicans [8]): 31.2 µg/mL (≈ 155 µM)
MIC (Candida albicans [9]): 15.6 µg/mL (≈ 77.5 µM)
MIC (Candida albicans [10]): 31.2 µg/mL (≈ 155 µM)
MIC (Candida albicans [11]): 15.6 µg/mL (≈ 77.5 µM)
MIC (Candida albicans [12]): 15.6 µg/mL (≈ 77.5 µM)
MIC (Candida albicans [13]): 31.2 µg/mL (≈ 155 µM)
MIC (Candida albicans [14]): 31.2 µg/mL (≈ 155 µM)
MIC (Candida albicans [15]): 15.6 µg/mL (≈ 77.5 µM)
MIC [16]: 31.2 µg/mL (≈ 155 µM)
MIC ([Candida] aaseri [17]): 62.5 µg/mL (≈ 310 µM)
MIC [18]: 15.6 µg/mL (≈ 77.5 µM)
MIC [19]: 7.8 µg/mL (≈ 38.7 µM)
MIC (Pichia sporocuriosa [20]): 31.2 µg/mL (≈ 155 µM)
MBC (Staphylococcus aureus [21]): 15.6 µg/mL (≈ 77.5 µM)
MBC (Staphylococcus aureus [22]): 7.8 µg/mL (≈ 38.7 µM)
MBC (Micrococcus luteus [23]): 7.8 µg/mL (≈ 38.7 µM)
MFC (Candida albicans [24]): 62.5 µg/mL (≈ 310 µM)
MFC (Candida albicans [25]): 31.2 µg/mL (≈ 155 µM)
MFC (Candida albicans [26]): 31.2 µg/mL (≈ 155 µM)
MFC (Candida albicans [27]): 31.2 µg/mL (≈ 155 µM)
MFC (Candida albicans [28]): 31.2 µg/mL (≈ 155 µM)
MFC (Candida albicans [29]): 62.5 µg/mL (≈ 310 µM)
MFC (Candida albicans [30]): 31.2 µg/mL (≈ 155 µM)
MFC (Candida parapsilosis): 62.5 µg/mL (≈ 310 µM)
MFC ([Candida] aaseri [31]): 62.5 µg/mL (≈ 310 µM)
MFC (Pichia kudriavzevii): 15.6 µg/mL (≈ 77.5 µM)
MFC (Pichia sporocuriosa [32]): 62.5 µg/mL (≈ 310 µM)
IC50 (Staphylococcus aureus [33]): 4.2 µg/mL (≈ 20.9 µM)
IC50 (Bacillus subtilis): 4.3 µg/mL (≈ 21.4 µM)
IC50 (Micrococcus luteus [34]): 0.8 µg/mL (≈ 3.97 µM)
INH (Escherichia coli [35]): 5.2 µg/mL
